The species named for data set [1] is Mus musculus. Briefly: Inhibition of tyrosinase in alpha-MSH-stimulated mouse B16F10 cells at 25 uM incubated for 24 hrs by microplate reader based assay. Put shortly:
(§1)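 B16F10 cells were seeded at 5x10^4 per well and cultured 24 h, then given 1 µM α-MSH plus agent (0–25 µM; kojic acid 25 µM; arbutin 400 µM) for 24 h. Cells were PBS-washed and lysed in 1% Triton X-100, 0.1 mM PMSF, 50 mM phosphate pH 6.8. Lysate was frozen at −80 °C, then centrifuged. 80 µL supernatant was mixed with 20 µL 10 mM L-DOPA, held 30 min at 37 °C, and OD500 read. Triplicate runs.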

The species entered for data set [2] is Mus musculus. Briefly: Inhibition of tyrosinase in alpha-MSH-stimulated mouse B16F10 cells assessed as reduction in melanin levels at 25 uM incubated for 24 hrs by microplate reader based assay relative to control. Put shortly:
(§2)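 B16F10 cells were seeded at 5x10^4 per well and cultured 24 h at 37 °C, 5% CO2. They were then co-treated with 1 µM α-MSH and test agent (0, 5, 10 or 25 µM) for 24 h, with kojic acid at 25 µM alongside. After two PBS washes, melanin was dissolved in 200 µL 1 M NaOH for 1 h and OD405 read. Triplicate runs.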

The nature of data set [3]: Antioxidant activity assessed as DPPH-radical scavenging activity at 1 mM incubated for 30 mins under dark condition by microplate reader based assay relative to control. Format: functional. The gist of the method:
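20 µL of 10 mM DMSO stock mixed with 180 µL of 0.2 mM DPPH in methanol (stated test level 1 mM). L-ascorbic acid served as the positive control. Kept 30 min in the dark, then absorbance read at 517 nm. Scavenging % = 100×(Ac−As)/Ac against the untreated control. Three independent experiments, mean ± SD.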
In general terms: The DPPH test is a chemical assay of radical scavenging.

The next data set has as its system B16-F10. Briefly: Cytotoxicity in mouse B16F10 cells assessed as reduction in cell viability up to 25 uM incubated for 24 hrs by WST-8 assay. Format: cell-based. The settings on record: b16-f10, 24 h. Put shortly:
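B16F10 murine melanoma cells were grown in DMEM with 10% FBS, penicillin and streptomycin at 37 °C and 5% CO2, seeded at 5x10^4 per well and cultured 24 h. They were then dosed at 0, 5, 10 or 25 for 24 h. WST-8 reagent was added, and OD450 was read. Viability is given as % of untreated cells; triplicate runs.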
A general note: Tetrazolium assays rely on reduction of a dye to a coloured formazan, in cell work by metabolically active cells.

The species named for data set [4] is Mus musculus. Kind of data set: Inhibition of tyrosinase in alpha-MSH-stimulated mouse B16F10 cells assessed as reduction in melanin levels at 5 uM incubated for 24 hrs by microplate reader based assay relative to control. Put shortly: as §2
The species entered for data set [5] is Mus musculus. Kind of data set: Inhibition of tyrosinase in alpha-MSH-stimulated mouse B16F10 cells assessed as reduction in melanin levels at 10 uM incubated for 24 hrs by microplate reader based assay relative to control. The gist of the method:
as §2

For data set [6], the species on record is Mus musculus. Kind of data set: Inhibition of tyrosinase in alpha-MSH-stimulated mouse B16F10 cells at 400 uM incubated for 24 hrs by microplate reader based assay. Put shortly:
as §1

Activity calls are given as the source filed them. The rule behind the calls is not given here.

By inhibition is commonly meant how much of the control response was suppressed. On to `O=c1cc(CO)occ1O`, for which the inhibition is 50.3% in the data set listed under Mus musculus [1] and 39% in the data set listed under Mus musculus [2].
Consider `COc1ccc(/C=C/C(=O)NC(=O)c2ccccc2)cc1`, for which the inhibition in data set [3] turned out to be 5.61%.
Same read-out and setting: the value for `O=C(/C=C/c1ccc(O)c(Br)c1)NC(=O)c1ccccc1` was 17.3%.
As for `O=C(/C=C/c1ccc(O)c(O)c1)NC(=O)c1ccccc1`, in the data set on B16-F10, the Activity result is listed as “Non-Toxic”. Further, the inhibition in the data set filed under Mus musculus [1] stood at 76.8%; in the data set filed under Mus musculus [4] it was 21.6%; in the data set listed under Mus musculus [5], 37.6%; in the data set listed under Mus musculus [2] it was 61.8%; in data set [3] it was 82.9%.
For the compound `O=C(/C=C/c1cc(Br)c(O)c(Br)c1)NC(=O)c1ccccc1`, in data set [3], the inhibition entry was “inactive”.
As to `COc1ccc(/C=C/C(=O)NC(=O)c2ccccc2)c(OC)c1`, in data set [3], the inhibition was found to be 5.76%.
Still for that read-out and setting: the value for `O=C(/C=C/c1ccc(O)cc1)NC(=O)c1ccccc1` was 4.89%; that for `O=C1O[C@H]([C@@H](O)CO)C(O)=C1O` was 84.6%; that for `COc1cc(/C=C/C(=O)NC(=O)c2ccccc2)cc(OC)c1OC` was 6.9%.
Still for that read-out and setting: the value for `COc1cc(/C=C/C(=O)NC(=O)c2ccccc2)cc(OC)c1O` was 3.76%.
In the case of `COc1ccc(/C=C/C(=O)NC(=O)c2ccccc2)cc1O`, in the data set with B16-F10, the Activity result was “Non-Toxic”. For the same compound, the inhibition was found to be 59.7% in the data set listed under Mus musculus [1]; 9.06% in the data set listed under Mus musculus [4]; 31.2% in the data set listed under Mus musculus [5]; 48% in the data set listed under Mus musculus [2]; 7.02% in data set [3].
In the data set listed under Mus musculus [6], `OC[C@H]1O[C@@H](Oc2ccc(O)cc2)[C@H](O)[C@@H](O)[C@@H]1O` showed an inhibition of 41.8%.
In the case of `COc1ccc(/C=C/C(=O)NC(=O)c2ccccc2)cc1OC`, the inhibition in data set [3] turned out to be 4.82%.

Values taken from ChEMBL document CHEMBL4385654, “Inhibitory effects of N-(acryloyl)benzamide derivatives on tyrosinase and melanogenesis” (Bioorg Med Chem, 2019).
